{
  "source": "ChEMBL document CHEMBL3244105",
  "about": "“Antiparasitic agents. 3. Synthesis and anthelmintic activities of novel 2-pyridinyl-5-isothiocyanatobenzimidazoles” (1979)",
  "key": {"Rodentolepis nana [1]": {"tested_on": "Rodentolepis nana", "test": "Anthelmintic activity against Hymenolepis nana infected in CF1 mouse assessed as clearance of worm burden assessed as clearance of worm burden at 0.2% dosed through diet for 4 days dosed 16 days post infection by press-plate technique", "format": "functional", "in_short": "(§1)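 Primary oral mouse screen. Compound was given mixed in the diet. Tapeworm (taeniacidal) and N. dubius nematode activity were each scored as percent clearance of worms.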"}, "[2]": {"tested_on": "Heligmosomoides polygyrus", "test": "Nematocidal activity against Nematospiroides dubius infected in CF1 mouse assessed as clearance of worm burden at 0.2% dosed through diet for 4 days dosed 16 days post infection by press-plate technique", "format": "functional", "in_short": "as §1"}, "[3]": {"tested_on": "gastrointestinal nematodes (Ovis aries)", "test": "Anthelmintic activity against gastrointestinal nematodes infected in sheep assessed as reduction of fecal egg count at 50 mg/kg, po measured up to 7 days relative to control", "parameters": "scale not given: the % may be the effect or the level left"}, "[4]": {"tested_on": "Heligmosomoides polygyrus", "test": "Nematocidal activity against Nematospiroides dubius infected in CF1 mouse assessed as clearance of worm burden at 0.03% dosed through diet for 4 days dosed 16 days post infection by press-plate technique", "format": "functional, organism-based", "in_short": "as §1"}, "Rodentolepis nana [5]": {"tested_on": "Rodentolepis nana", "test": "Anthelmintic activity against Hymenolepis nana infected in CF1 mouse assessed as clearance of worm burden at 0.03% dosed through diet for 4 days dosed 16 days post infection by press-plate technique", "format": "functional, organism-based", "in_short": "as §1"}, "[6]": {"tested_on": "gastrointestinal nematodes (Ovis aries)", "test": "Anthelmintic activity against gastrointestinal nematodes infected in sheep assessed as reduction of fecal egg count at 200 mg/kg, po measured up to 7 days relative to control", "parameters": "scale not given: the % may be the effect or the level left"}, "[7]": {"tested_on": "gastrointestinal nematodes (Ovis aries)", "test": "Anthelmintic activity against gastrointestinal nematodes infected in sheep assessed as reduction of fecal egg count at 25 mg/kg, po measured up to 7 days relative to control", "parameters": "scale not given: the % may be the effect or the level left"}, "Taenia pisiformis": {"tested_on": "Taenia pisiformis", "test": "Anthelmintic activity against Taenia pisiformis infected in dog assessed as reduction of fecal egg count", "format": "functional, organism-based"}, "Moniezia": {"tested_on": "Moniezia", "test": "Anthelmintic activity against Moniezia sp. infected in sheep assessed as reduction of fecal egg count", "format": "functional"}, "[8]": {"tested_on": "gastrointestinal nematodes (Ovis aries)", "test": "Anthelmintic activity against gastrointestinal nematodes infected in sheep assessed as reduction of fecal egg count at 43 mg/kg, po measured up to 7 days relative to control", "parameters": "scale not given: the % may be the effect or the level left"}},
  "note": "Activity calls are given as the source filed them. No cut-off for these calls is given here.",
  "data": [
    {"smiles": "S=C=Nc1ccnc(-c2nc3ccccc3[nH]2)c1", "values": [
      {"measurement": "Activity", "setting": "Rodentolepis nana [1]", "value": 50, "unit": "%"},
      {"measurement": "Activity", "setting": "[2]", "value": "inactive"},
      {"measurement": "Activity", "setting": "[3]", "value": 0, "unit": "%"}
    ]},
    {"smiles": "CCCCc1ccc2[nH]c(NC(=O)OC)nc2c1", "values": [
      {"measurement": "Activity", "setting": "[4]", "value": "Active"},
      {"measurement": "Activity", "setting": "Rodentolepis nana [5]", "value": "Active"}
    ]},
    {"smiles": "S=C=Nc1ccc2[nH]c(-c3cscn3)nc2c1", "values": [
      {"measurement": "Activity", "setting": "Rodentolepis nana [1]", "value": 100, "unit": "%"},
      {"measurement": "Activity", "setting": "[2]", "value": 90, "unit": "%"}
    ]},
    {"smiles": "c1ccc(-c2nc3ccccc3[nH]2)cc1", "values": [
      {"measurement": "Activity", "setting": "Rodentolepis nana [1]", "value": 25, "unit": "%"},
      {"measurement": "Activity", "setting": "[2]", "value": "inactive"},
      {"measurement": "Activity", "setting": "[3]", "value": 17, "unit": "%"}
    ]},
    {"smiles": "S=C=Nc1ccnc(-c2nc3cc(N=C=S)ccc3[nH]2)c1", "values": [
      {"measurement": "Activity", "setting": "Rodentolepis nana [1]", "value": 0, "unit": "%"},
      {"measurement": "Activity", "setting": "[2]", "value": "inactive"},
      {"measurement": "Activity", "setting": "[3]", "value": 0, "unit": "%"}
    ]},
    {"smiles": "S=C=Nc1cc2nc(-c3ccccn3)[nH]c2cc1Cl", "values": [
      {"measurement": "Activity", "setting": "Rodentolepis nana [1]", "value": 50, "unit": "%"},
      {"measurement": "Activity", "setting": "[2]", "value": "inactive"},
      {"measurement": "Activity", "setting": "[3]", "value": 15, "unit": "%"}
    ]},
    {"smiles": "Cl.S=C=Nc1ccc2[nH]c(-c3ccccn3)nc2c1", "values": [
      {"measurement": "Activity", "setting": "Rodentolepis nana [1]", "value": 75, "unit": "%"},
      {"measurement": "Activity", "setting": "[3]", "value": 95, "unit": "%"}
    ]},
    {"smiles": "S=C=Nc1cccc2[nH]c(-c3ccccn3)nc12", "values": [
      {"measurement": "Activity", "setting": "Rodentolepis nana [1]", "value": 25, "unit": "%"},
      {"measurement": "Activity", "setting": "[2]", "value": "inactive"},
      {"measurement": "Activity", "setting": "[3]", "value": 83, "unit": "%"}
    ]},
    {"smiles": "S=C=Nc1ccc2[nH]c(-c3cccnc3)nc2c1", "values": [
      {"measurement": "Activity", "setting": "Rodentolepis nana [1]", "value": 100, "unit": "%"},
      {"measurement": "Activity", "setting": "[6]", "value": 71, "unit": "%"},
      {"measurement": "Activity", "setting": "[2]", "value": "inactive"}
    ]},
    {"smiles": "COc1ccnc(-c2nc3cc(N=C=S)ccc3[nH]2)c1", "values": [
      {"measurement": "Activity", "setting": "Rodentolepis nana [1]", "value": 75, "unit": "%"},
      {"measurement": "Activity", "setting": "[2]", "value": "inactive"},
      {"measurement": "Activity", "setting": "[3]", "value": 0, "unit": "%"}
    ]},
    {"smiles": "Cc1ccc(S(=O)(=O)O)cc1.S=C=Nc1ccc2[nH]c(-c3ccccn3)nc2c1", "values": [
      {"measurement": "Activity", "setting": "Rodentolepis nana [1]", "value": 100, "unit": "%"},
      {"measurement": "Activity", "setting": "[3]", "value": 0, "unit": "%"}
    ]},
    {"smiles": "Cc1cccc(-c2nc3cc(N=C=S)ccc3[nH]2)n1", "values": [
      {"measurement": "Activity", "setting": "Rodentolepis nana [1]", "value": 75, "unit": "%"},
      {"measurement": "Activity", "setting": "[2]", "value": "inactive"},
      {"measurement": "Activity", "setting": "[3]", "value": 52, "unit": "%"}
    ]},
    {"smiles": "S=C=Nc1ccc2[nH]c(-c3ccccn3)nc2c1", "note": "[listing 1 of 2 here]", "values": [
      {"measurement": "Activity", "setting": "Rodentolepis nana [1]", "value": 100, "unit": "%"},
      {"measurement": "Activity", "setting": "[6]", "value": 100, "unit": "%"},
      {"measurement": "Activity", "setting": "[7]", "value": 11, "unit": "%"},
      {"measurement": "Activity", "setting": "[3]", "value": 100, "unit": "%"}
    ]},
    {"smiles": "S=C=Nc1ccc2[nH]c(-c3ccccn3)nc2c1", "note": "[listing 2 of 2 here]", "values": [
      {"measurement": "Activity", "setting": "Taenia pisiformis", "value": "inactive"},
      {"measurement": "Activity", "setting": "Moniezia", "value": "inactive"},
      {"measurement": "Activity", "setting": "[2]", "value": "inactive"}
    ]},
    {"smiles": "[O-][n+]1ccccc1-c1nc2cc(N=C=S)ccc2[nH]1", "values": [
      {"measurement": "Activity", "setting": "Rodentolepis nana [1]", "value": 100, "unit": "%"},
      {"measurement": "Activity", "setting": "[8]", "value": 9, "unit": "%"},
      {"measurement": "Activity", "setting": "[2]", "value": "inactive"}
    ]},
    {"smiles": "Cn1c(-c2cccc[n+]2C)nc2cc(N=C=S)ccc21.[I-]", "values": [
      {"measurement": "Activity", "setting": "Rodentolepis nana [1]", "value": 0, "unit": "%"},
      {"measurement": "Activity", "setting": "[2]", "value": "inactive"}
    ]},
    {"smiles": "c1ccc(-c2nc3ccccc3[nH]2)nc1", "values": [
      {"measurement": "Activity", "setting": "Rodentolepis nana [1]", "value": 0, "unit": "%"},
      {"measurement": "Activity", "setting": "[2]", "value": "inactive"},
      {"measurement": "Activity", "setting": "[3]", "value": 28, "unit": "%"}
    ]},
    {"smiles": "Cc1ccnc(-c2nc3cc(N=C=S)ccc3[nH]2)c1", "values": [
      {"measurement": "Activity", "setting": "Rodentolepis nana [1]", "value": 25, "unit": "%"},
      {"measurement": "Activity", "setting": "[2]", "value": "inactive"},
      {"measurement": "Activity", "setting": "[3]", "value": 0, "unit": "%"}
    ]},
    {"smiles": "S=C=Nc1ccc2[nH]c(-c3cc(Cl)ccn3)nc2c1", "values": [
      {"measurement": "Activity", "setting": "Rodentolepis nana [1]", "value": 75, "unit": "%"},
      {"measurement": "Activity", "setting": "[2]", "value": "inactive"},
      {"measurement": "Activity", "setting": "[3]", "value": 0, "unit": "%"}
    ]},
    {"smiles": "S=C=Nc1ccc2[nH]c(-c3ccncc3)nc2c1", "values": [
      {"measurement": "Activity", "setting": "Rodentolepis nana [1]", "value": 0, "unit": "%"},
      {"measurement": "Activity", "setting": "[2]", "value": "inactive"},
      {"measurement": "Activity", "setting": "[3]", "value": 0, "unit": "%"}
    ]},
    {"smiles": "S=C=Nc1ccc2[nH]c(-c3ccccc3)nc2c1", "values": [
      {"measurement": "Activity", "setting": "Rodentolepis nana [1]", "value": 100, "unit": "%"},
      {"measurement": "Activity", "setting": "[2]", "value": "inactive"},
      {"measurement": "Activity", "setting": "[3]", "value": 0, "unit": "%"}
    ]}
  ]
}
